Where “and” joins values, the source holds several entries; their conditions need not be identical. Identical values can stand only once.
What was measured:
DLD-1 [1] = assay: Inhibition of 20S proteasome activity in human DLD1 cells transfected with 4Ub-Luc gene assessed as bioluminescence induction factor at 10 uM after 8 hrs by luciferase reporter gene assay relative to epoxomicin; type: cell-based
Outline: (§1)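 Stably transfected DLD-1 cells expressing 4Ub-Luc reporter, cultured in MEM with 5% heat-inactivated serum. Seeded at 10⁴ cells/well and treated with compound or solvent for 8 h. Luciferase activity in lysates read by luminometer. Induction factor = signal of treated over untreated cells, normalised to epoxomicin at 10^-7 M run in parallel (set to 100). IF ≥10 counted active.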

DLD-1 [2] = assay: Inhibition of 20S proteasome in human DLD1 cells transfected with 4Ub-Luc gene assessed as bioluminescence induction factor at 5 uM after 8 hrs by luciferase reporter gene assay relative to epoxomicin; type: cell-based; outline: as §1
DLD-1 [3] = assay: Inhibition of 20S proteasome in human DLD1 cells transfected with 4Ub-Luc gene assessed as bioluminescence induction factor at 1 uM after 8 hrs by luciferase reporter gene assay relative to epoxomicin; type: cell-based; outline: as §1
DLD-1 [4] = assay: Inhibition of 20S proteasome in human DLD1 cells transfected with 4Ub-Luc gene assessed as bioluminescence induction factor at 0.5 uM after 8 hrs by luciferase reporter gene assay relative to epoxomicin; type: cell-based; outline: as §1
[5] = Inhibition of peptide-glutamyl-peptide-hydrolyzing activity of 20S proteasome in human DLD1 cells transfected with 4Ub-Luc gene using Z-Leu-Leu-Glu-AMC as substrate after 6 hrs by spectrofluorometric analysis; type: cell-based; conditions: dld-1
Outline: (§2)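 DLD-1 4Ub-Luc cells seeded at 10⁴ cells/well, exposed to compound or solvent for 6 h, then 30 min in reaction buffer (30 mM Tris–HCl pH 7.5, 1 mM ATP). Chymotrypsin-like and PGPH activities read with specific fluorogenic substrates.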

[6] = Inhibition of chymotrypsin-like activity of 20S proteasome in human DLD1 cells transfected with 4Ub-Luc gene using Succinyl-Leu-Leu-Val-Tyr-AMC as substrate after 6 hrs by spectrofluorometric analysis; type: cell-based; conditions: dld-1; outline: as §2
[7] = Cytotoxicity against human WM266.4 cells after 72 hrs by ATPlite assay; type: functional, cell-based; conditions: WM 266-4, 72 h
Outline: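 WM-266-4 metastatic melanoma cells grown in DMEM with 10% fetal calf serum, 2 mM L-glutamine, fungizone and penicillin–streptomycin at 37 °C, 5% CO2. Seeded at 3 × 10⁴ cells/ml, left 24 h, then exposed to increasing compound concentrations for 72 h. Viability read as ATP level (ATPlite). IC50 from nonlinear sigmoidal fit with variable Hill slope; mean of two independent experiments.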

IC50 [5]	IC50 [6]	Compound	fold change (FC) (DLD-1 [1])	fold change (FC) (DLD-1 [2])	fold change (FC) (DLD-1 [3])	fold change (FC) (DLD-1 [4])	IC50 [7]
> 1000 µM	> 1000 µM	C=C(C(=O)[C@H](OC(C)=O)[C@@H](C)[C@H]1[C@@H](OC(C)=O)C[C@@]2(C)[C@@H]3CC[C@H]4[C@H](C)C(=O)C=C[C@@]45C[C@@]35CC[C@]12C)[C@@H](C)COC(=O)Nc1ccc(N(C)C)cc1	60	63	51	19	0.96 µM
16 µM	13 µM	C=C(C(=O)[C@H](OC(C)=O)[C@@H](C)[C@H]1[C@@H](OC(C)=O)C[C@@]2(C)[C@@H]3CC[C@H]4[C@H](C)C(=O)C=C[C@@]45C[C@@]35CC[C@]12C)[C@@H](C)COC(=O)N1CCN(C)CC1	1	4.2	68	8	0.5 µM
–	–	C=CCOC[C@H](C)C(=C)C(=O)[C@H](O)[C@@H](C)[C@H]1[C@@H](OC(C)=O)C[C@@]2(C)[C@@H]3CC[C@H]4[C@H](C)C(=O)C=C[C@@]45C[C@@]35CC[C@]12C	1.5	13	49	3.7	0.78 µM
91 µM	19 µM	C=C(C(=O)[C@H](OC(C)=O)[C@@H](C)[C@H]1[C@@H](OC(C)=O)C[C@@]2(C)[C@@H]3CC[C@H]4[C@H](C)C(=O)C=C[C@@]45C[C@@]35CC[C@]12C)[C@@H](C)COP(=O)(OCC)OCC	2	16	43	3	–
100 µM	86 µM	C=C(C(=O)[C@H](OC(C)=O)[C@@H](C)[C@H]1[C@@H](OC(C)=O)C[C@@]2(C)[C@@H]3CC[C@H]4[C@H](C)C(=O)C=C[C@@]45C[C@@]35CC[C@]12C)[C@@H](C)COC	–	44	40	1.4	–
45 µM	31 µM	C=C(C(=O)[C@H](O)[C@@H](C)[C@H]1[C@@H](OC(C)=O)C[C@@]2(C)[C@@H]3CC[C@H]4[C@H](C)C(=O)C=C[C@@]45C[C@@]35CC[C@]12C)[C@@H](C)COC(C)=O	6	29	26	1.7	0.99 µM
43 µM	35 µM	C=C(C(=O)[C@H](OC(C)=O)[C@@H](C)[C@H]1[C@@H](OC(C)=O)C[C@@]2(C)[C@@H]3CC[C@H]4[C@H](C)C(=O)C=C[C@@]45C[C@@]35CC[C@]12C)[C@@H](C)COC(C)=O	–	48	11	1.1	1.5 µM
23 µM	17 µM	C=C(C(=O)[C@H](OC(=O)CNC(=O)OC(C)(C)C)[C@@H](C)[C@H]1[C@@H](OC(C)=O)C[C@@]2(C)[C@@H]3CC[C@H]4[C@H](C)C(=O)C=C[C@@]45C[C@@]35CC[C@]12C)[C@@H](C)COC(C)=O	1.6	3.4	69	76	1 µM
> 1000 µM	> 1000 µM	C=C(C(=O)[C@H](O)[C@@H](C)[C@H]1[C@@H](OC(C)=O)C[C@@]2(C)[C@@H]3CC[C@H]4[C@H](C)C(=O)C=C[C@@]45C[C@@]35CC[C@]12C)[C@@H](C)COC(=O)Nc1ccc(N(C)C)cc1	34	47	51	11	0.82 µM
13 µM	14 µM	C=CC(=O)OC[C@H](C)C(=C)C(=O)[C@H](OC(C)=O)[C@@H](C)[C@H]1[C@@H](OC(C)=O)C[C@@]2(C)[C@@H]3CC[C@H]4[C@H](C)C(=O)C=C[C@@]45C[C@@]35CC[C@]12C	2.2	18	20	1.4	–
> 1000 µM	> 1000 µM	C=C(C(=O)[C@H](OC(C)=O)[C@@H](C)[C@H]1[C@@H](OC(C)=O)C[C@@]2(C)[C@@H]3CC[C@H]4[C@H](C)C(=O)C=C[C@@]45C[C@@]35CC[C@]12C)[C@@H](C)COC(=O)Nc1ccccc1	–	60	42	6.4	0.19 µM
9.4 µM	10 µM	C=C(C(=O)[C@H](OC(C)=O)[C@@H](C)[C@H]1[C@@H](OC(C)=O)C[C@@]2(C)[C@@H]3CC[C@H]4[C@H](C)C(=O)C=C[C@@]45C[C@@]35CC[C@]12C)[C@@H](C)COC(=O)CCN(CC)CC	2.7	11	26	1.5	–
–	–	C=C(C(=O)[C@H](O)[C@@H](C)[C@H]1[C@@H](OC(C)=O)C[C@@]2(C)[C@@H]3CC[C@H]4[C@H](C)C(=O)C=C[C@@]45C[C@@]35CC[C@]12C)[C@@H](C)COC(=O)N1CCN(C)CC1 [listing 2 of 2 here]	1.5 and 1.4	7.1 and 4.5	69 and 70	15.4 and 12	–

Compound	IC50 [5]	IC50 [6]	fold change (FC) (DLD-1 [1])	fold change (FC) (DLD-1 [2])	fold change (FC) (DLD-1 [3])	fold change (FC) (DLD-1 [4])	IC50 [7]
C=C(C(=O)[C@H](OC(=O)CNC(=O)OC(C)(C)C)[C@@H](C)[C@H]1[C@@H](OC(C)=O)C[C@@]2(C)[C@@H]3CC[C@H]4[C@H](C)C(=O)C=C[C@@]45C[C@@]35CC[C@]12C)[C@@H](C)COC(=O)CNC(=O)OC(C)(C)C	38 µM	21 µM	17	33	47	4.3	–
C=C(C(=O)[C@H](OC(C)=O)[C@@H](C)[C@H]1[C@@H](OC(C)=O)C[C@@]2(C)[C@@H]3CC[C@H]4[C@H](C)C(=O)C=C[C@@]45C[C@@]35CC[C@]12C)[C@@H](C)COC(=O)CCC(=O)O	37 µM	25 µM	4.4 and 3.7	20 and 15	45 and 61	1.4 and 2	–
C=C(C(=O)[C@H](OC(C)=O)[C@@H](C)[C@H]1[C@@H](OC(C)=O)C[C@@]2(C)[C@@H]3CC[C@H]4[C@H](C)C(=O)C=C[C@@]45C[C@@]35CC[C@]12C)[C@@H](C)COC(=O)CN(C)C	52 µM	31 µM	2.7	11	50	66	0.61 µM
C=C(C(=O)[C@H](OS(=O)(=O)O)[C@@H](C)[C@H]1[C@@H](OC(C)=O)C[C@@]2(C)[C@@H]3CC[C@H]4[C@H](C)C(=O)C=C[C@@]45C[C@@]35CC[C@]12C)[C@@H](C)COS(=O)(=O)O	> 1000 µM	> 1000 µM	1.1	1	1	1	–
C=C(C(=O)[C@H](O)[C@@H](C)[C@H]1[C@@H](OC(C)=O)C[C@@]2(C)[C@@H]3CC[C@H]4[C@H](C)C(=O)C=C[C@@]45C[C@@]35CC[C@]12C)[C@@H](C)COC(=O)N1CCN(C)CC1 [listing 1 of 2 here]	32 µM	39 µM	–	–	–	–	0.46 µM
C=C(C(=O)[C@H](OC(=O)CCC(=O)O)[C@@H](C)[C@H]1[C@@H](OC(C)=O)C[C@@]2(C)[C@@H]3CC[C@H]4[C@H](C)C(=O)C=C[C@@]45C[C@@]35CC[C@]12C)[C@@H](C)COC(C)=O	10 µM	12 µM	3	16	69	2	–
C=C(C(=O)[C@H](O)[C@@H](C)[C@H]1[C@@H](OC(C)=O)C[C@@]2(C)[C@@H]3CC[C@H]4[C@H](C)C(=O)C=C[C@@]45C[C@@]35CC[C@]12C)[C@@H](C)COC(=O)CCC(=O)O	47 µM	61 µM	3.5 and 5	11 and 18	62 and 46	6 and 2.6	–
C=CCOC[C@H](C)C(=C)C(=O)[C@H](OC(C)=O)[C@@H](C)[C@H]1[C@@H](OC(C)=O)C[C@@]2(C)[C@@H]3CC[C@H]4[C@H](C)C(=O)C=C[C@@]45C[C@@]35CC[C@]12C	100 µM	100 µM	19	49	15	1.8	–
C=C(C(=O)[C@H](O)[C@@H](C)[C@H]1[C@@H](OC(C)=O)C[C@@]2(C)[C@@H]3CC[C@H]4[C@H](C)C(=O)C=C[C@@]45C[C@@]35CC[C@]12C)[C@@H](C)COCOC(C)=O	31 µM	22 µM	3	34	40	1.7	–
